Results on 8 compounds are retold here after ChEMBL document CHEMBL1795253, “Synthesis and biological evaluation in U87MG glioma cells of (ethynylthiophene)sulfonamido-based hydroxamates as matrix metalloproteinase inhibitors” (Eur J Med Chem, 2011).

The target in one test is T1, Interstitial collagenase (Homo sapiens, UniProt P03956).
T1 sequence (P03956 whole entry): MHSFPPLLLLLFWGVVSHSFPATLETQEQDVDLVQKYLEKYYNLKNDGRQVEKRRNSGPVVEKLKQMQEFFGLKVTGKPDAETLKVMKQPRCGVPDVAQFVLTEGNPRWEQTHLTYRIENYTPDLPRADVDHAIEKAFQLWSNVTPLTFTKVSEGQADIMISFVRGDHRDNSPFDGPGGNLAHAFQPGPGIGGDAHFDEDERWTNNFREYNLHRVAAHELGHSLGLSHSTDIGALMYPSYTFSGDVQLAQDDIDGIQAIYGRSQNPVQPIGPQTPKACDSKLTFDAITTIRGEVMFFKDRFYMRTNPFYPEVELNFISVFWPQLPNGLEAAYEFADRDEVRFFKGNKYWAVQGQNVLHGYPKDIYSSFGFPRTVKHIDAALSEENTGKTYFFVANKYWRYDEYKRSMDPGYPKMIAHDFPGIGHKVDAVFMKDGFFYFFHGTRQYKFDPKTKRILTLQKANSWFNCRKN
Kind of test: Inhibition of human MMP1 by fluorometric assay.

Test [1] concerns the target 72 kDa type IV collagenase (Homo sapiens, UniProt P08253). The test can be described thus: Inhibition of human MMP2 by fluorometric assay.
For the next test, the target named is Stromelysin-1 (Homo sapiens, UniProt P08254). The test can be described thus: Inhibition of human MMP3 by fluorometric assay.
A further test concerns the target Neutrophil collagenase (Homo sapiens, UniProt P22894). The test can be described thus: Inhibition of human MMP8 by fluorometric assay.
For test [2], the target named is Matrix metalloproteinase-9 (Homo sapiens, UniProt P14780). The test can be described thus: Inhibition of human MMP9 by fluorometric assay.
Test [3] concerns the target Matrix metalloproteinase-14 (Homo sapiens, UniProt P50281). The test can be described thus: Inhibition of human MMP14 by fluorometric assay. An outline of the steps: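 Pro-enzymes activated with APMA (2 mM 2 h, MMP-1; 2 mM 1 h, MMP-2/-8; 1 mM 1 h, MMP-9; all 37 °C) or trypsin then soybean trypsin inhibitor (MMP-3). MMP-14 was catalytic domain. Enzyme (MMP-1 2.0, MMP-2 0.5, MMP-3 5.0, MMP-8 1.5, MMP-9 1.3, MMP-14 1.0 nM) with inhibitor at 7 concentrations, 2 h, 25 °C, in Tris pH 7.5, 1% DMSO.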

The target in test [4] is T2, Matrix metalloproteinase-25 (Homo sapiens, UniProt Q9NPA2).
T2 sequence (Q9NPA2 whole entry): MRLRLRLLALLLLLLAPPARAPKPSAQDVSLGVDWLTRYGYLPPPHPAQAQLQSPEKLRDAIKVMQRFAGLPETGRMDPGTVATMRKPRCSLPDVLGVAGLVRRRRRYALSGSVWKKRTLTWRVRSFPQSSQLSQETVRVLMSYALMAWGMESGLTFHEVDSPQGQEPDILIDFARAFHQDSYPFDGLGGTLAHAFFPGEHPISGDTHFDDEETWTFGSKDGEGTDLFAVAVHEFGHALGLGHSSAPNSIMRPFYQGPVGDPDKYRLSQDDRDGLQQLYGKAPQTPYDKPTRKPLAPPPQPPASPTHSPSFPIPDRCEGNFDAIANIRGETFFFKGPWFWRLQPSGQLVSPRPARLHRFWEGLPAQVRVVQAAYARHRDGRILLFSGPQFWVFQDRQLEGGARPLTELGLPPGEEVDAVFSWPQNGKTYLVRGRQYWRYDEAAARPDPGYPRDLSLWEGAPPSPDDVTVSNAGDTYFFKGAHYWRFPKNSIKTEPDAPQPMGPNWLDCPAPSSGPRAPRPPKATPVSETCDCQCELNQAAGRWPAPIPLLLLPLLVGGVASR
The test can be described thus: Inhibition of human MMP25 by fluorometric assay. The method, boiled down: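 E. coli-expressed, refolded MMP-25 catalytic domain added to MOCAcPLGLA2pr(Dnp)AR-NH2 plus varying inhibitor in HEPES pH 7.5 with 5 mM CaCl2, 0.01% Brij-35, 5% DMSO, 25 °C. Initial rates from fluorescence (ex 328/em 393 nm), read every 4 s over 10 min.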

A short description of test [5]: Cytotoxicity against human U87MG cells assessed as dead cells at 5 nM after 24 hrs by trypan blue exclusion assay. It is filed as functional, U-87MG ATCC. An outline of the steps:
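U87MG human glioblastoma cells (RPMI, 10% FBS, 2 mM L-glutamine, penicillin/streptomycin, 1% non-essential amino acids, 37 °C, 5% CO2) seeded at 30,000 cells/cm2 in serum-free medium with 5 nM compound, DMSO vehicle ≤1% final, for 24 h. Cells lightly trypsinized, pelleted 800 x g 5 min, stained with 0.4% Trypan Blue in 0.9% NaCl, counted by haemocytometer; mean ± S.E.M., ≥3 experiments in duplicate.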

Test [6] in a line: Antiinvasive activity against human U87MG cells at 5 nM after 24 hrs by Matrigel basement membrane transwell assay. The class given is functional, U-87MG ATCC. The method, boiled down: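 U87MG cells (maintained in RPMI, 10% FBS, 37 °C, 5% CO2) suspended serum-free, 60,000 per upper transwell (8.0 μm filters coated with Matrigel 0.32 mg/mL), with inhibitor 5 nM, DMSO vehicle ≤1%. Lower chamber RPMI with 10% FBS. Invasion 24 h at 37 °C. Lower-surface cells fixed with p-formaldehyde, crystal violet-stained, counted in 5 fields. Inhibition versus untreated control. Duplicate, ≥3 experiments, mean ± S.E.M.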

A short description of test [7]: (§1) Antiinvasive activity against human U87MG cells after 24 hrs by Matrigel basement membrane transwell assay. It is filed as functional, cell-based. Conditions: u-87mg atcc. The method, boiled down:
(§2)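 Transwell filters (8.0 μm pores) coated with Matrigel (0.32 mg/mL) overnight at room temperature. U87MG cells in serum-free medium (60,000/400 μL) with inhibitor (1, 5, 25, 125 nM; DMSO ≤1%) in upper chamber; RPMI + 10% FBS below. 37 °C, 24 h.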

The test system of another test is U-87MG ATCC. The description is as §1. It is filed as functional, cell-based. The method, boiled down: as §2

Chain of Neutrophil collagenase (P22894 whole entry): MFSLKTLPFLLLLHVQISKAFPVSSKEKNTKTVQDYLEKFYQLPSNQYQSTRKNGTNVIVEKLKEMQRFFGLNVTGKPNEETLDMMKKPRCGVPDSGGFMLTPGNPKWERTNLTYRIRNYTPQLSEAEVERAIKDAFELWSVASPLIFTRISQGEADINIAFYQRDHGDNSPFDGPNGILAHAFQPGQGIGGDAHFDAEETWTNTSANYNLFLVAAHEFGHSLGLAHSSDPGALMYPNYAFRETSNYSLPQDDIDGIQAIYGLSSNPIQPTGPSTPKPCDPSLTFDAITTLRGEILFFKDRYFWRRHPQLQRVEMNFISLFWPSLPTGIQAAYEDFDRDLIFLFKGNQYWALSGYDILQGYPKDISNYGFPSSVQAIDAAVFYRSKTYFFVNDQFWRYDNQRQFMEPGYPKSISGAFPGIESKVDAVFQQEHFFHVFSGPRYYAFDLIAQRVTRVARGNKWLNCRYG
Chain of Stromelysin-1 (P08254 whole entry): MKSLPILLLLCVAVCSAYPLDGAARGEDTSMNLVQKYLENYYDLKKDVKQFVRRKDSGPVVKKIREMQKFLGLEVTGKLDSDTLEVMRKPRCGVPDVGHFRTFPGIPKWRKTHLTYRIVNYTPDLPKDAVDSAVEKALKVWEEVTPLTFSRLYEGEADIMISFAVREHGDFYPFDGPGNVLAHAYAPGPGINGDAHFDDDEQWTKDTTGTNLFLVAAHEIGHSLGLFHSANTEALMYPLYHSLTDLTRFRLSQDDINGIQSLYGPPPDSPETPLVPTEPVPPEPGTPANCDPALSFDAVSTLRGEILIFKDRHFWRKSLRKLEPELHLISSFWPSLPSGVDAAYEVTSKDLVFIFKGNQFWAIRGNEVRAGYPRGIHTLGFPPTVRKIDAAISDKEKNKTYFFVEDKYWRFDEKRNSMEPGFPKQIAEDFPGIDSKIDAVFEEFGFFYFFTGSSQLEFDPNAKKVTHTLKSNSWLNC
Chain of 72 kDa type IV collagenase (P08253 whole entry): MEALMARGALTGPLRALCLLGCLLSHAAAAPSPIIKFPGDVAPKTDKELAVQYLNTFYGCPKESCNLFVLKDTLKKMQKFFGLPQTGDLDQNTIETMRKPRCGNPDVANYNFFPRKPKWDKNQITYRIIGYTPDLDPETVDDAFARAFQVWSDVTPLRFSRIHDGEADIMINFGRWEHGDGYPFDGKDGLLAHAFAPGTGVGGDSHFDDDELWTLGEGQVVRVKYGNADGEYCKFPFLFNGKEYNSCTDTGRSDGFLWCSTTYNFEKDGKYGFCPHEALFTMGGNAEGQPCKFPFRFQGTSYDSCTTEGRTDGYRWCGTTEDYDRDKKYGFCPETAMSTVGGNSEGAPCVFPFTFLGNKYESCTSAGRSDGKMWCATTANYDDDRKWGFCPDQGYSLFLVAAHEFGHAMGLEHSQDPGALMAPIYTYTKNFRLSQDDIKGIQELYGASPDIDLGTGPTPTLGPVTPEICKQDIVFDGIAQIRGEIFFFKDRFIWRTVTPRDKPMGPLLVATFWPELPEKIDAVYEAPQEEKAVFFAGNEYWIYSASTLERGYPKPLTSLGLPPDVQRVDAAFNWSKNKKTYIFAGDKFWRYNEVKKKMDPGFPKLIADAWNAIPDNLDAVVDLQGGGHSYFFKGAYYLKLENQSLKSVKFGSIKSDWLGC
Chain of Matrix metalloproteinase-9 (P14780 whole entry, the tested form may be a part): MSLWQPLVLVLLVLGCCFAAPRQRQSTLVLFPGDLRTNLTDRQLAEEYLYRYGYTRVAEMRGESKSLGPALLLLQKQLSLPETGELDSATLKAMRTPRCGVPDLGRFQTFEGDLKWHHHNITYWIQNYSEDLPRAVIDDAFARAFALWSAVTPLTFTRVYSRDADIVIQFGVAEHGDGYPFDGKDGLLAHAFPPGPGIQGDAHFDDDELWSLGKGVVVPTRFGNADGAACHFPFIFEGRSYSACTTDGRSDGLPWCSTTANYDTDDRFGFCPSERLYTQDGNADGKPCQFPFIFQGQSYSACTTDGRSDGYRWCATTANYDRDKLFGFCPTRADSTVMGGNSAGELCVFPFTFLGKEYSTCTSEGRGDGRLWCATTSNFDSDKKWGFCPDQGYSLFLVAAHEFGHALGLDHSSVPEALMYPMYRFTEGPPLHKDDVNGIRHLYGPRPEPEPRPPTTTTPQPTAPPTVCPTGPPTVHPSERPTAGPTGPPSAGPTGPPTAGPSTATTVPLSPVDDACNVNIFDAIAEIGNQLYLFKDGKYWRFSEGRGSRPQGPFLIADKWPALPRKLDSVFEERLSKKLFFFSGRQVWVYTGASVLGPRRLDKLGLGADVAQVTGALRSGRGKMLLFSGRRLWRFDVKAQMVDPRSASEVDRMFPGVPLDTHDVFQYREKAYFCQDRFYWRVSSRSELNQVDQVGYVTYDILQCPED

The IC50 is the concentration that inhibits the measured activity by half. On to `CCCCc1ccc(C#Cc2ccc(S(=O)(=O)NCC(=O)NO)s2)cc1`, for which the IC50 against Interstitial collagenase was 13000 nM; in [1], 1.5 nM; against Stromelysin-1, 46 nM; against Neutrophil collagenase, 200 nM; in [2], 79 nM; in test [3], 700 nM. Further, the IC50 in test [4] turned out to be 34 nM. Further, the Activity is 11.5% in [5] and 39.5% in test [6].
`CCCCc1ccc(C#Cc2ccc(S(=O)(=O)N[C@H](Cc3c[nH]c4ccccc34)C(=O)NO)s2)cc1`: the half-maximal inhibitory concentration (IC50) against Interstitial collagenase came out at 2300 nM; against Stromelysin-1 it was 93 nM; at Neutrophil collagenase, 280 nM; in test [2], 77 nM; in test [3], 1700 nM; in test [4] it was 76 nM. Besides, the Activity in [5] came out at 6.8%; in [6], 48.4%.
As to `CCCCc1ccc(C#Cc2ccc(S(=O)(=O)N3CSC[C@H]3C(=O)NO)s2)cc1`, the IC50 on Interstitial collagenase was found to be 21000 nM; in [1] it was 2.5 nM; at Stromelysin-1, 38 nM; on Neutrophil collagenase, 500 nM; in test [2], 21 nM; in [3] it was 1600 nM. The IC50 in [4] was determined as 170 nM. The Activity in [5] was 17.8%; in test [6], 16%.
With `CCCCc1ccc(C#Cc2ccc(S(=O)(=O)N[C@H](Cc3ccc(C(=O)c4ccccc4)cc3)C(=O)NO)s2)cc1`, the IC50 was 37000 nM on Interstitial collagenase; 4 nM in test [1]; 84 nM at Stromelysin-1; 440 nM against Neutrophil collagenase; 50 nM in test [2]; 6600 nM in [3]. Further, it took 340 nM to reach half-maximal inhibition in test [4] (IC50). In addition, the results for the Activity in test [5] and in test [6] were 9.38% and 27.5%, respectively.
Consider `COc1ccc(S(=O)(=O)N(Cc2cccnc2)[C@@H](C(=O)NO)C(C)C)cc1.Cl` [CGS-27023A], for which the concentration for half-maximal inhibition (IC50) in test [4] is 1.5 nM. For the same compound, the Activity amounted to 10.8% in [5] and 28.3% in test [6].
`CCCCc1ccc(C#Cc2ccc(S(=O)(=O)N3Cc4ccccc4C[C@@H]3C(=O)NO)s2)cc1`: the IC50 against Interstitial collagenase worked out at 6700 nM; in test [1] it was 1.3 nM; at Stromelysin-1 it was 11 nM; against Neutrophil collagenase it was 30 nM; in [2], 4.3 nM; in test [3], 112 nM. The same compound displayed a half-maximal inhibitory concentration (IC50) in test [4] of 3.4 nM. In addition, the Activity in test [5] worked out at 13.6%; in test [6], 35.9%.
Consider `CCCCc1ccc(C#Cc2ccc(S(=O)(=O)N[C@H](Cc3ccc(OCc4ccccc4)cc3)C(=O)NO)s2)cc1`, for which the half-inhibitory concentration (IC50) on Interstitial collagenase is 4800 nM; in test [1], 2.3 nM; against Stromelysin-1, 180 nM; on Neutrophil collagenase, 490 nM; in [2] it was 63 nM; in test [3] it was 2100 nM. Besides, the results for the IC50 in test [4] and in [7] were 38 nM and 12 nM, respectively. Also, the Activity is 12.3% in test [5], 42.6% in test [6] and “Dose-dependent effect” with U-87MG ATCC.
Regarding `CCCCc1ccc(C#Cc2ccc(S(=O)(=O)N[C@H](Cc3csc4ccccc34)C(=O)NO)s2)cc1`, the half-maximal inhibitory concentration (IC50) stood at 56000 nM against Interstitial collagenase; 17 nM in test [1]; 320 nM at Stromelysin-1; 1700 nM at Neutrophil collagenase; 650 nM in [2]; 23000 nM in test [3]. This compound had an IC50 in test [4] of 220 nM. Further, the Activity in test [5] stood at 14.4%; in test [6], 34%.
